ChEMBL document CHEMBL1139832, “Selective angiotensin II AT(2) receptor agonists devoid of the imidazole ring system” (Bioorg Med Chem, 2007)
Calls of active or inactive are those of the source. The calls are words filed in the database; no cut-off is given here.

How the values were obtained:
[1] = target: T1, Type-1 angiotensin II receptor A (Rattus norvegicus, UniProt P25095); experiment: Displacement of [125I]Ang 2 from AT1 receptor in rat liver membranes; format: cell membranes, Membrane
T1 sequence (P25095 whole entry): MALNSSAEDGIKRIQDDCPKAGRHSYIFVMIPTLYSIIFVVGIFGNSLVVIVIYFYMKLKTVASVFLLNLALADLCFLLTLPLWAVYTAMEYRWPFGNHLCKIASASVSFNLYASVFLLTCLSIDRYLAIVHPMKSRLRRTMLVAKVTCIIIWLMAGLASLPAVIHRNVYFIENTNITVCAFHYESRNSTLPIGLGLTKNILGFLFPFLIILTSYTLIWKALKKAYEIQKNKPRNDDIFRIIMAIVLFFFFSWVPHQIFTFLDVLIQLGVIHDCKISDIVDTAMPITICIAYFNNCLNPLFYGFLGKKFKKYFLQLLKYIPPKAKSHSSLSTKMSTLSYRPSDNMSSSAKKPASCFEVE
How it was run: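 Rat liver membranes (5 mg original tissue) incubated with [125I]Ang II (0.03 nM) and varying test compound in 50 mM Tris–HCl pH 7.4, 100 mM NaCl, 10 mM MgCl2, 1 mM EDTA, 0.025% bacitracin, 0.2% BSA; 25 °C for 2 h. Filtered onto polyethylamine-soaked GF/B filters, gamma counting. Nonspecific binding with 1 µM Ang II; triplicate.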

[2] = Displacement of [125I]Ang 2 from AT2 receptor in pig uterus membranes; format: cell membranes, Sus scrofa, Membrane
How it was run: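 Porcine uterine myometrial membranes (10 mg original tissue), with 1 µM losartan to block AT1, incubated with [125I]Ang II (0.03 nM) and varying test compound in Tris–HCl pH 7.4 buffer with NaCl, MgCl2, EDTA, bacitracin and BSA; 25 °C, 1.5 h. Filtered, gamma counted. Nonspecific binding with 1 µM Ang II. Ki via Cheng–Prusoff (Kd 0.73 nM), one-site fit; triplicate.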

[3] = system: NG108-15; experiment: Induction of neurite outgrowth in NG108-15 cells at 1 nM after 3 days; format: functional, cell-based
How it was run: (§1)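 NG108-15 neuroblastoma×glioma cells (AT2 only; DMEM, 10% FBS, HAT) plated at 3.6·10⁴ cells/35 mm dish, then treated daily for 3 days, alone or with PD 123,319 added 30 min beforehand. Examined by phase-contrast microscopy.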

[4] = system: NG108-15; experiment: Induction of neurite outgrowth in NG108-15 cells at 0.1 uM after 3 days; format: functional, cell-based; how it was run: as §1

Compound	Ki [1] [µM]	Ki [2] [µM]	Activity [3]	Activity [4]
CCCCOC(=O)NS(=O)(=O)c1sc(CC(C)C)cc1-c1ccc(CN(C(=O)c2ccccc2)c2ccc(C)cc2)cc1	> 10	0.046		
CCCCOC(=O)NS(=O)(=O)c1sc(CC(C)C)cc1-c1ccc(CN(C)C(C)=O)o1	> 10	0.0091	Active	
CCCCOC(=O)NS(=O)(=O)c1sc(CC(C)C)cc1-c1ccc(CC(=O)NC)cc1	> 10	0.08		
CCCCOC(=O)NS(=O)(=O)c1sc(CC(C)C)cc1-c1csc(CN(C)C(C)=O)c1	> 10	> 10		
CCCCOC(=O)NS(=O)(=O)c1sc(CC(C)C)cc1-c1ccc(CC(N)=O)cc1	> 10	0.051		
CCCCOC(=O)NS(=O)(=O)c1sc(CC(C)C)cc1-c1ccc(CC(=O)N(CC)Cc2ccccc2)cc1	> 10	0.322		
CCCCOC(=O)NS(=O)(=O)c1sc(CC(C)C)cc1-c1ccc(CN(C)S(C)(=O)=O)cc1	> 10	0.032		
CCCCOC(=O)NS(=O)(=O)c1sc(CC(C)C)cc1-c1ccc(CC(=O)N(Cc2ccccc2)Cc2ccccc2)cc1	> 10	0.185		
CCCCOC(=O)NS(=O)(=O)c1sc(CC(C)C)cc1-c1ccc(CN(C)OC)cc1	> 10	0.0028	Active	
CCCCOC(=O)NS(=O)(=O)c1sc(CC(C)C)cc1-c1ccc(CC(=O)N2CCSC2)cc1	> 10	0.133		
CCCCOC(=O)NS(=O)(=O)c1sc(CC(C)C)cc1-c1ccc(CN(Cc2ccccc2)C(=O)CCCC)cc1	> 10	0.084		
CCCCOC(=O)NS(=O)(=O)c1sc(CC(C)C)cc1-c1ccc(CC(=O)N(C)C)cc1	> 10	0.007		Active
CCCCOC(=O)NS(=O)(=O)c1sc(CC(C)C)cc1-c1ccc(CC(=O)N(c2ccccc2)c2ccccc2)cc1	> 10	0.219		
CCCCOC(=O)NS(=O)(=O)c1sc(CC(C)C)cc1-c1ccc(CNC(C)=O)cc1	> 10	0.0058		
CCCCOC(=O)NS(=O)(=O)c1sc(CC(C)C)cc1-c1ccc(CN(Cc2ccccc2)C(C)=O)cc1	> 10	0.2		
CCCCOC(=O)NS(=O)(=O)c1sc(CC(C)C)cc1-c1ccc(CN(C(C)=O)c2ccc(C)cc2)cc1	> 10	0.06		

Compound	Ki [1] [µM]	Ki [2] [µM]	Activity [3]	Activity [4]
CCCCOC(=O)NS(=O)(=O)c1sc(CC(C)C)cc1-c1ccc(CC(=O)Nc2ccc(C)cc2)cc1	> 10	0.058		
CCCCOC(=O)NS(=O)(=O)c1sc(CC(C)C)cc1-c1ccc(CN(C)C)cc1	> 10	> 10		
CCCCOC(=O)NS(=O)(=O)c1sc(CC(C)C)cc1-c1ccc(CN(C)CC#N)cc1	> 10	> 10		
CCCCOC(=O)NS(=O)(=O)c1sc(CC(C)C)cc1-c1ccc(CN(C)C(=O)OCC)cc1	> 10	0.0097		
CCCCOC(=O)NS(=O)(=O)c1sc(CC(C)C)cc1-c1ccc(CN(C)C(C)=O)cc1	> 10	0.0088	Active	
CCCCOC(=O)NS(=O)(=O)c1sc(CC(C)C)cc1-c1ccc(CC(=O)N(C)CCCC)cc1	> 10	0.367		
CCCCOC(=O)NS(=O)(=O)c1sc(CC(C)C)cc1-c1ccc(CN(C)C(C)=O)cn1	> 10	> 10		
CCCCOC(=O)NS(=O)(=O)c1sc(CC(C)C)cc1-c1ccc(CN(C)C(=O)CCCC)cc1	> 10	0.012		
CCCCOC(=O)NS(=O)(=O)c1sc(CC(C)C)cc1-c1ccc(CC(=O)N2CCOCC2)cc1	> 10	0.124		
CCCCOC(=O)NS(=O)(=O)c1sc(CC(C)C)cc1-c1ccc(CN(C)C=O)cc1	> 10	0.0031		
CCCCCCNC(=O)Cc1ccc(-c2cc(CC(C)C)sc2S(=O)(=O)NC(=O)OCCCC)cc1	> 10	0.158		
CCCCOC(=O)NS(=O)(=O)c1sc(CC(C)C)cc1-c1ccc(CN(CC)C(=O)c2cccs2)cc1	> 10	0.138		
CCCCOC(=O)NS(=O)(=O)c1sc(CC(C)C)cc1-c1ccc(CC(=O)NCc2ccccc2)cc1	> 10	0.221		
CCCCOC(=O)NS(=O)(=O)c1sc(CC(C)C)cc1-c1ccc(CN(Cc2cccnc2)C(C)=O)cc1	> 10	0.059		
CCCCOC(=O)NS(=O)(=O)c1sc(CC(C)C)cc1-c1ccc(CN(Cc2cccnc2)C(=O)c2ccccc2)cc1	> 10	0.404		
CCCCOC(=O)NS(=O)(=O)c1sc(CC(C)C)cc1-c1ccc(CN(CC)C(C)=O)cc1	> 10	0.126		
